Data taken from ChEMBL document CHEMBL1142711 (J Med Chem, 2005).

How the values were obtained:
[1] = target: Mu-type opioid receptor (Rattus norvegicus) (UniProt P33535); test: Stimulation of [35S]-GTP-gamma S binding to Opioid receptor mu 1 expressed in C6 cells; type: functional, cell-based
[2] = target: T1, Kappa-type opioid receptor (Homo sapiens, UniProt P41145); test: Antagonistic activity against human opioid receptor kappa 1 expressed in CHO cells in [35S]GTP gamma S assay; type: functional, cell-based
Method in brief: (§1)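 Antagonism in [35S]GTPγS binding on membranes: rat MOR/DOR in C6 cells, human KOR in CHO cells. Agonist dose-response curves run with and without test ligand: DAMGO (MOR), SNC80 (DOR), U69593 (KOR). Ke = [antagonist]/(dose-ratio − 1), ± SEM. Three separate experiments.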

[3] = Relative binding affinity for rat Opioid receptor delta 1 and human Opioid receptor kappa 1
[4] = Relative binding affinity for rat Opioid receptor mu 1 and human Opioid receptor kappa 1
[5] = target: Mu-type opioid receptor (Rattus norvegicus) (UniProt P33535); test: Antagonistic activity against rat opioid receptor mu 1 expressed in C6 cells in [35S]GTP gamma S assay; type: functional, cell-based; method in brief: as §1
Mus musculus [6] = test: In vivo effective concentration for agonist activity in mouse tail withdrawal assay for antinociception after 24 hr of pre treatment with U-69,593 icv administration (10 nmol); type: functional, organism-based
Method in brief: (§2)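 Mouse warm-water tail withdrawal, water at 50 °C. Agonist U69593 given sc, and its dose-response EC50 (mg/kg) determined. Pretreatment 1, 3, 18, 24 or 48 h before, sc at 10 or 32 mg/kg; or icv 10 nmol at 1, 24, 48 or 168 h before. Vehicle control at −1 h. Fold shift and its significance reported.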

[7] = target: T1, Kappa-type opioid receptor; test: Agonist activity against Opioid receptor kappa 1 expressed in CHO cells in [35S]-GTP-gamma S assay; No stimulation up to 10000 nM; type: functional, cell-based
Mu-type opioid receptor [8] = target: T2, Mu-type opioid receptor (Rattus norvegicus, UniProt P33535); test: Agonist activity against Opioid receptor mu 1 expressed in C6 cells in [35S]-GTP-gamma S assay; No stimulation up to 10000 nM; type: functional, cell-based
[9] = target: T3, Delta-type opioid receptor (Rattus norvegicus, UniProt P33533); test: Inhibition of [3H]diprenorphine binding to rat Opioid receptor delta 1 expressed in C6 cells; type: cell-based
Method in brief: (§3)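 Competition binding with [3H]diprenorphine on rat MOR or DOR expressed in C6 cells and human KOR in CHO cells. Mean of three experiments, each in duplicate.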

[10] = target: Delta-type opioid receptor (Rattus norvegicus) (UniProt P33533); test: Antagonistic activity against rat opioid receptor delta 1 expressed in C6 cells in [35S]GTP gamma S assay; type: functional, cell-based; method in brief: as §1
Mus musculus [11] = test: In vivo effective concentration for agonist activity in mouse tail withdrawal assay for antinociception after 24 hr of pre treatment with U-69,593 sc administration (32 mg/kg); type: functional, organism-based; method in brief: as §2
[12] = target: T3, Delta-type opioid receptor; test: Agonist activity against Opioid receptor delta 1 expressed in C6 cells in [35S]-GTP-gamma S assay; No stimulation up to 10000 nM; type: functional, cell-based
Mu-type opioid receptor [13] = target: T2, Mu-type opioid receptor; test: Agonist activity against rat Opioid receptor mu 1 expressed in C6 cells in [35S]-GTP-gamma S binding assay; type: functional, cell-based
Mu-type opioid receptor [14] = target: T2, Mu-type opioid receptor; test: Inhibition of [3H]diprenorphine binding to rat Opioid receptor mu 1 expressed in C6 cells; type: cell-based; method in brief: as §3
[15] = target: T1, Kappa-type opioid receptor; test: Inhibition of [3H]diprenorphine binding to human opioid receptor kappa 1 expressed in CHO cells; type: cell-based; method in brief: as §3
[16] = target: T1, Kappa-type opioid receptor; test: Stimulation of [35S]-GTP-gamma S binding to Opioid receptor kappa 1 expressed in […] cells; type: functional, cell-based
Mus musculus [17] = test: In vivo effective concentration for agonist activity in mouse tail withdrawal assay for antinociception after 1 hr of pre treatment with U-69,593 icv administration (10 nmol); type: functional, organism-based; method in brief: as §2
Mus musculus [18] = test: In vivo effective concentration for agonist activity in mouse tail withdrawal assay for antinociception after 24 hr of pre treatment with U-69,593 sc administration (10 mg/kg); type: functional, organism-based; method in brief: as §2
Mus musculus [19] = test: In vivo effective concentration for agonist activity in mouse tail withdrawal assay for antinociception after 168h of pre treatment with U-69,593 icv administration (10 nmol); type: functional, organism-based; method in brief: as §2
Mus musculus [20] = test: In vivo effective concentration for agonist activity in mouse tail withdrawal assay for antinociception after 18 h of pre treatment with U-69,593 sc administration (10 mg/kg); type: functional, organism-based; method in brief: as §2
[21] = target: T1, Kappa-type opioid receptor; test: Agonist activity against human Opioid receptor kappa 1 expressed in CHO cells in [35S]-GTP-gamma S binding assay; type: functional, cell-based
Mus musculus [22] = test: In vivo effective concentration for agonist activity in mouse tail withdrawal assay for antinociception after 3h of pre treatment with U-69,593 sc administration (10 mg/kg); type: functional, organism-based; method in brief: as §2
Mus musculus [23] = test: In vivo effective concentration for agonist activity in mouse tail withdrawal assay for antinociception after 48 hr of pre treatment with U-69,593 icv administration (10 nmol); type: functional, organism-based; method in brief: as §2
Mus musculus [24] = test: In vivo effective concentration for agonist activity in mouse tail withdrawal assay for antinociception after 48 hr of pre treatment with U-69,593 sc administration (10 mg/kg); type: functional, organism-based; method in brief: as §2
Mus musculus [25] = test: In vivo effective concentration for agonist activity in mouse tail withdrawal assay for antinociception after 1 hr of pre treatment with U-69,593 sc administration (10 mg/kg); type: functional, organism-based; method in brief: as §2

Chain of Mu-type opioid receptor (Rattus norvegicus) (P33535 whole entry): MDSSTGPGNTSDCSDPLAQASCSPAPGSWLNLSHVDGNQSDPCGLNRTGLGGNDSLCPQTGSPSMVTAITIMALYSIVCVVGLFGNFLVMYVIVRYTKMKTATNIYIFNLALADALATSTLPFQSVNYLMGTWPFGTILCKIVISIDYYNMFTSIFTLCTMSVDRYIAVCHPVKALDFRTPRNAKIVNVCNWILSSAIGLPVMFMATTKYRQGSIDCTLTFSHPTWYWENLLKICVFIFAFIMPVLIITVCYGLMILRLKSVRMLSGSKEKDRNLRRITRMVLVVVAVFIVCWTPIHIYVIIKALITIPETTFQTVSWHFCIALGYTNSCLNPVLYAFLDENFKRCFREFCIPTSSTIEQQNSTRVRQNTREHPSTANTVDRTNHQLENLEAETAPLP
T2 sequence (P33535 whole entry): as above
T3 sequence (P33533 whole entry): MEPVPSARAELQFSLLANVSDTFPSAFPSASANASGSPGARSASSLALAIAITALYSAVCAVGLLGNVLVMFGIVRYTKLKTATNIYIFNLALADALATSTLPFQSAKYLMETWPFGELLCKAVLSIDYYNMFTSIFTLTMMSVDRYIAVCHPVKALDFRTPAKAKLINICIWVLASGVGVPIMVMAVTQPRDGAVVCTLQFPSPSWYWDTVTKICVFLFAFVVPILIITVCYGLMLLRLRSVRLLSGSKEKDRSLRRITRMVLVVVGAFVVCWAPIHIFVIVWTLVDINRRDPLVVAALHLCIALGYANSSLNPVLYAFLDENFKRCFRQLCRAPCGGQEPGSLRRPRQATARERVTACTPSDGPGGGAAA
T1 sequence (P41145 whole entry): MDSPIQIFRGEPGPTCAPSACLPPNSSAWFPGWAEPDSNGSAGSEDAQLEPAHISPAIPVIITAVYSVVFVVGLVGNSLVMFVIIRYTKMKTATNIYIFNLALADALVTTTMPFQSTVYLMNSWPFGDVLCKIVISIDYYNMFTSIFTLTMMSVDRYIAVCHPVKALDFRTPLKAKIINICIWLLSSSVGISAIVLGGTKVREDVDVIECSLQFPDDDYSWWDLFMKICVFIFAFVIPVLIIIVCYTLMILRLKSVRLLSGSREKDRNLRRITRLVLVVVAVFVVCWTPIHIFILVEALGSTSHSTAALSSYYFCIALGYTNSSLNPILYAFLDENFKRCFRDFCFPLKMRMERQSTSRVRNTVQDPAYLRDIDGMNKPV
Chain of Delta-type opioid receptor (Rattus norvegicus) (P33533 whole entry): as the sequence (P33533 whole entry) above

Compound	Stimulation [1]	Ke [2]	Ratio [3]	Ratio [4]	Ke [5]	EC50 (Mus musculus [6])	EC50 [7]	Ki [9]	Ke [10]	EC50 (Mus musculus [11])	EC50 [12]	EC50 (Mu-type opioid receptor [13])	Ki (Mu-type opioid receptor [14])	Ki [15]	further results
C[C@H]1c2c(c3c(n2Cc2ccccc2)[C@@H]2Oc4c(O)ccc5c4[C@@]24CCN(C)[C@H](C5)[C@]4(O)C3)CC2(O)[C@H]3Cc4ccc(O)c(O)c4[C@@]12CCN3C (stereo partly specified)	54%	311 nM	8	0.3											
Oc1ccc2c3c1O[C@H]1c4[nH]c5c(c4C[C@@]4(O)[C@@H](C2)N(CC2CC2)CC[C@]314)C[C@@]1(O)[C@H]2Cc3ccc(O)c4c3[C@@]1(CCN2CC1CC1)[C@H]5O4 [NORBINALTORPHIMINE]		0.11 nM			2.38 nM	31.8 mg/kg	Not Active	5.8 nM	5.17 nM	22.7 mg/kg	Not Active				EC50 (Mu-type opioid receptor [8]): Not Active
CN1CC[C@]23c4c5ccc(O)c4O[C@H]2c2[nH]c4c(c2C[C@@]3(O)[C@H]1C5)C[C@@]1(O)[C@H]2Cc3ccc(O)c5c3[C@@]1(CCN2C)[C@H]4O5	66%	27 nM	13	8			Not Active	98.2 nM			Not Active	1390 nM	63.6 nM	7.7 nM	
Oc1ccc2c3c1O[C@H]1c4c(c5c(n4Cc4ccccc4)[C@@H]4Oc6c(O)ccc7c6[C@@]46CCN(CC4CC4)[C@H](C7)[C@]6(O)C5)C[C@@]4(O)[C@@H](C2)N(CC2CC2)CC[C@]314	38%	0.26 nM	12	14	25.5 nM	26.3 mh/kg		8.6 nM	13.3 nM	5.7 mh/kg	Not Active	187 nM	10 nM	0.7 nM	Stimulation [16]: 29%; EC50 (Mus musculus [17]): 49.1 mh/kg; EC50 (Mus musculus [18]): 4.4 mg/kg; EC50 (Mus musculus [19]): 37 mh/kg; EC50 (Mus musculus [20]): 9 mg/kg; EC50 [21]: 1910 nM; EC50 (Mus musculus [22]): 2.1 mg/kg; EC50 (Mus musculus [23]): 74.2 mh/kg; EC50 (Mus musculus [24]): 9.9 mh/kg; EC50 (Mus musculus [25]): 2 mg/kg
